In ChEMBL document CHEMBL1137298, “2-triazole-substituted adenosines: a new class of selective A3 adenosine receptor agonists, partial agonists, and antagonists” (J Med Chem, 2006):
Activity calls are given as the source filed them. No cut-off for these calls is given here.

What was measured:
[1] = biological target: T1, Adenosine receptor A1 (Homo sapiens, UniProt P30542); test: Displacement of [3H]CCPA from human Adenosine A1 receptor expressed in CHO cells; type: cell-based
T1 sequence (P30542 whole entry): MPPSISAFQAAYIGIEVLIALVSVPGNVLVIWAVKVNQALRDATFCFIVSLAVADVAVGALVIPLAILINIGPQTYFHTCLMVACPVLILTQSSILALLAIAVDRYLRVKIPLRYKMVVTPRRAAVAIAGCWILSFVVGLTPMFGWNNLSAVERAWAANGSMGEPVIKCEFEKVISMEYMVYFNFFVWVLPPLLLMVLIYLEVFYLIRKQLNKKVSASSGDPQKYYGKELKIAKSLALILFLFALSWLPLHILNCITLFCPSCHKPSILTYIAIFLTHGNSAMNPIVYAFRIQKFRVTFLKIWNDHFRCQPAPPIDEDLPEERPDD

[2] = biological target: T2, Adenosine receptor A2a (Homo sapiens, UniProt P29274); test: Inhibition of [3H]CGS21680 binding to human Adenosine A2A receptor expressed in CHO cells at 10 uM; type: cell-based
T2 sequence (P29274 whole entry): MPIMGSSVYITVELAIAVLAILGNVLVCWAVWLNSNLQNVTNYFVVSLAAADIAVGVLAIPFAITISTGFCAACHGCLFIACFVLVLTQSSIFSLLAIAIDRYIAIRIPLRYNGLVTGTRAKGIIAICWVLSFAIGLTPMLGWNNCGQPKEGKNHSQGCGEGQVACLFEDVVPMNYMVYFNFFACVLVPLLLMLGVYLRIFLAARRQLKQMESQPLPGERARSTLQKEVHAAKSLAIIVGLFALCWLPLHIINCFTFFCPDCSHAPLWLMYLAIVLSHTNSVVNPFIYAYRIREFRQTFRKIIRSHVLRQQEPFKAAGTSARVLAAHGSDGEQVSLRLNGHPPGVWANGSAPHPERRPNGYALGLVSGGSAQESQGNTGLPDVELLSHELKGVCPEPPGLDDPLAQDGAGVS
In short: (§1)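 Membranes from CHO cells stably transfected with human A1AR (radioligand [3H]CCPA) or human A2AAR (radioligand [3H]CGS21680), in Tris-HCl pH 7.4/MgCl2/EDTA buffer with adenosine deaminase. Compound tested at a fixed 10 µM. Result expressed as percent displacement of radioligand, n = 3 unless otherwise noted.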

[3] = biological target: Adenosine receptors; A1 & A3 (Homo sapiens) (UniProt P30542+P0DMS8); test: Selectivity for human adenosine A3 over human adenosine A1 receptor; type: protein assay
[4] = biological target: T3, Adenosine receptor A3 (Homo sapiens, UniProt P0DMS8); test: Displacement of [125I]AB-MECA from human Adenosine A3 receptor expressed in CHO cells; type: cell-based
T3 sequence (P0DMS8 whole entry): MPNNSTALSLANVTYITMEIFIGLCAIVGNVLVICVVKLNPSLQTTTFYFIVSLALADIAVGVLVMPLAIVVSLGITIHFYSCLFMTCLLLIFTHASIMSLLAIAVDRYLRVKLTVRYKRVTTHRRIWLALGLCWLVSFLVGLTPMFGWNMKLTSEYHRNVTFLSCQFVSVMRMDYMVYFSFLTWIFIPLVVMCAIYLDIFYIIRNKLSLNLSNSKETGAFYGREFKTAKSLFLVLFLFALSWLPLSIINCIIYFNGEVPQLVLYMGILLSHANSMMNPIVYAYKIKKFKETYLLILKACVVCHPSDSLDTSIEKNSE

[5] = biological target: Adenosine receptor A2b (Homo sapiens) (UniProt P29275); test: Activity at human adenosine A2B receptor in CHO cells assessed as stimulation of cAMP production relative to NECA at 10 uM
[6] = biological target: T4, Adenosine receptor A3 (Rattus norvegicus, UniProt P28647); test: Displacement of [125I]AB-MECA from rat Adenosine A3 receptor expressed in CHO cells; type: cell-based
T4 sequence (P28647 whole entry): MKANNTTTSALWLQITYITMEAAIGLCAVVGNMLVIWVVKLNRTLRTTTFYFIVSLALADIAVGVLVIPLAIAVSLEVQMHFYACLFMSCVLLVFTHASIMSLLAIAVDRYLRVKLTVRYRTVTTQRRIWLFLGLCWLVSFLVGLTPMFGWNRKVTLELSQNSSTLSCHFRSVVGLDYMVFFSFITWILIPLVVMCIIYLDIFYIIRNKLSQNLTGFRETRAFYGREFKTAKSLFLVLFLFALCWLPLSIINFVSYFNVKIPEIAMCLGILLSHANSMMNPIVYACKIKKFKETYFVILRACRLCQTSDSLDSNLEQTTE
In short: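 Membranes from CHO cells expressing rat A3AR, prepared in 50 mM Tris-HCl pH 7.4 with 10 mM MgCl2, 1 mM EDTA and 3 units/mL adenosine deaminase. Incubated with [125I]AB-MECA (0.5 nM final) and increasing compound concentrations for 60 min at 25 °C. Nonspecific binding defined with 10 µM NECA. GF/B filtration, gamma counting, Ki derived.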

[7] = biological target: T5, Adenosine receptor A1 (Homo sapiens) (UniProt P30542); test: Inhibition of [3H]CCPA binding to human Adenosine A1 receptor expressed in CHO cells at 10 uM; type: cell-based; in short: as §1
T5 sequence (whole entry): T1 sequence (P30542 whole entry)

[8] = biological target: T2, Adenosine receptor A2a; test: Displacement of [3H]CGS-21680 from human Adenosine A2A receptor expressed in CHO cells; type: cell-based

Compound	Ki [1] [nM]	inhibition [2] [%]	Selectivity ratio [3]	Ki [4] [nM]	Activity [5]	Ki [6] [nM]	inhibition [7] [%]	Ki [8] [nM]
CNc1nc(-c2cn(Cc3cccc(Cl)c3)nn2)nc2c1ncn2[C@@H]1O[C@H](CO)[C@@H](O)[C@H]1O	956	39	–	81.1	< 50%	–	–	–
CCCOc1ccc(-c2cn(-c3nc(NC)c4ncn([C@@H]5O[C@H](CO)[C@@H](O)[C@H]5O)c4n3)nn2)cc1	–	14	–	25.2	< 50%	> 10000	49	–
CNc1nc(-n2cc(CN(C)C)nn2)nc2c1ncn2[C@@H]1O[C@H](CO)[C@@H](O)[C@H]1O	3800	6	–	117	inactive	> 10000	–	–
CNc1nc(-c2cn(Cc3ccccc3)nn2)nc2c1ncn2[C@@H]1O[C@H](CO)[C@@H](O)[C@H]1O	770	21	–	53.9	< 50%	–	–	–
CNc1nc(-n2cc(-c3ccccn3)nn2)nc2c1ncn2[C@@H]1O[C@H](CO)[C@@H](O)[C@H]1O	1970	40	–	10.3	inactive	> 10000	–	–
CNc1nc(-n2cc(-c3ccccc3)nn2)nc2c1ncn2[C@@H]1O[C@H](CO)[C@@H](O)[C@H]1O	–	5	–	14.9	inactive	–	36	–
CNc1nc(-c2cn(Cc3cccc(OC)c3)nn2)nc2c1ncn2[C@@H]1O[C@H](CO)[C@@H](O)[C@H]1O	957	43	–	86.1	< 50%	–	–	–
CNc1nc(-n2ccnn2)nc2c1ncn2[C@@H]1O[C@H](CO)[C@@H](O)[C@H]1O	1000	13	–	10.4	–	–	–	–
CNc1nc(N=[N+]=[N-])nc2c1ncn2[C@@H]1O[C@H](CO)[C@@H](O)[C@H]1O	–	23	–	–	< 50%	–	–	–
CNc1nc(-n2cc(Cc3ccccc3)nn2)nc2c1ncn2[C@@H]1O[C@H](CO)[C@@H](O)[C@H]1O	589	20	–	9.5	< 50%	1790	–	–
CCNC(=O)[C@H]1O[C@@H](n2cnc3c(NC)nc(N=[N+]=[N-])nc32)[C@H](O)[C@@H]1O	–	18	–	–	50%	–	–	–
CNc1nc(-n2cc(CCO)nn2)nc2c1ncn2[C@@H]1O[C@H](CO)[C@@H](O)[C@H]1O	1270	14	–	45	inactive	–	–	–

Next, values leading:

Ki [1] [nM]	inhibition [2] [%]	Selectivity ratio [3]	Ki [4] [nM]	Activity [5]	Ki [6] [nM]	inhibition [7] [%]	Ki [8] [nM]	Compound
1430	16	67	21.3	< 50%	–	–	–	CNc1nc(-n2cc(CC3CCCCC3)nn2)nc2c1ncn2[C@@H]1O[C@H](CO)[C@@H](O)[C@H]1O
335	39	260	1.3	< 50%	312	–	–	CNc1nc(-n2cc(CC3CCCC3)nn2)nc2c1ncn2[C@@H]1O[C@H](CO)[C@@H](O)[C@H]1O
830	–	–	18	–	–	–	6000	COc1ccc(Cl)cc1CNc1nc(-n2cc(CC3CCCC3)nn2)nc2c1ncn2[C@@H]1O[C@H](CO)[C@@H](O)[C@H]1O
1640	45	910	1.8	< 50%	–	–	–	CCNC(=O)[C@H]1O[C@@H](n2cnc3c(NC)nc(-n4cc(-c5ccccn5)nn4)nc32)[C@H](O)[C@@H]1O
2920	18	–	13.8	< 50%	–	–	–	CCc1cn(-c2nc(NC)c3ncn([C@@H]4O[C@H](CO)[C@@H](O)[C@H]4O)c3n2)nn1
590	18	–	2.1	inactive	–	–	–	CCNC(=O)[C@H]1O[C@@H](n2cnc3c(NC)nc(-n4ccnn4)nc32)[C@H](O)[C@@H]1O
510	33	–	2.8	50%	–	–	–	CCNC(=O)[C@H]1O[C@@H](n2cnc3c(NC)nc(-n4cc(Cc5ccccc5)nn4)nc32)[C@H](O)[C@@H]1O
750	43	–	5.6	inactive	–	–	–	CCCCc1cn(-c2nc(NC)c3ncn([C@@H]4O[C@H](C(=O)NCC)[C@@H](O)[C@H]4O)c3n2)nn1
1250	36	–	11.5	< 50%	–	–	–	CCNC(=O)[C@H]1O[C@@H](n2cnc3c(NC)nc(-n4cc(CC5CCCC5)nn4)nc32)[C@H](O)[C@@H]1O
–	23	72	11.7	inactive	–	–	–	CCCCc1cn(-c2nc(NC)c3ncn([C@@H]4O[C@H](CO)[C@@H](O)[C@H]4O)c3n2)nn1
